Assay [1] has as its system T47D. Put plainly: Effect on cellular respiration in human T47D cells assessed as increase in oxygen consumption at 10 to 30 uM. The assay is classed as functional. A digest of the protocol:
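Oxygen consumption of intact respiring T47D cells. Compound added in half-log increments; FCCP as reference uncoupler. Rate expressed as % of untreated control. For 10 and 30 μM: mean + SD from three independent experiments. Lower concentrations: n = 2.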

Assay [2] deals with T1, Hypoxia inducible factors; HIF-1-alpha, HIF-2-alpha (Homo sapiens, UniProt Q16665+Q99814). In words: Inhibition of 1,10-phenanthroline-induced HIF1 activation in human T47D cells after 16 hrs by HRE3-TK-luciferase reporter gene assay. The assay is classed as cell-based. A digest of the protocol: (§1)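 T47D reporter assay for HIF-1 activity. Induced by hypoxia (1% O2) or by 1,10-phenanthroline (10 μM). Compounds tested at 0.3–30 μM in half-log steps; cycloheximide 1 μM as positive control. Luciferase signal expressed as % inhibition of the induced control without compound. IC50 and 95% CI from one experiment in triplicate.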
(A reporter such as luciferase makes a cellular process visible.)

Assay [3] concerns the target T1, Hypoxia inducible factors; HIF-1-alpha, HIF-2-alpha. In words: Inhibition of HIF1-mediated VEGF production in human T47D cells under 1,10-phenanthroline-induced hypoxic condition at 10 uM after 16 hrs by ELISA. The assay is classed as cell-based. A digest of the protocol: (§2)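 T47D cells exposed 16 h to hypoxia (1% O2) or to 1,10-phenanthroline (10 μM), with compound at 10 μM. Secreted VEGF in conditioned medium measured by ELISA and normalized to cellular protein. Cycloheximide 10 μM as positive control; normoxic medium control included. Mean + SD of one experiment in triplicate.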
On the technique in general: ELISA stands for enzyme-linked immunosorbent assay.

In assay [4] the test system is T47D. Put plainly: Decrease in mitochondrial membrane potential in human T47D cells at 10 uM after 15 to 20 mins by TMRM assay. The assay is classed as functional, cell-based. In a few lines: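 T47D cells preloaded with TMRM, then given compound. Epifluorescence images taken before and 15–20 min after addition. Per-cell fluorescence intensity quantified; solvent control 0.26% DMSO; FCCP as reference. Groups compared by unpaired t test.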

Assay [5] concerns MDA-MB-231. Put plainly: Cytotoxicity against human MDA-MB-231 cells after 48 hrs by SRB assay. The assay is classed as functional, cell-based. The conditions noted are these: MDA-MB-231, 48 h. A digest of the protocol: (§3)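 Cells from ATCC treated 48 h with compounds from DMSO stocks (final DMSO under 0.5%). IC50 and 95% CI fitted from one experiment run in triplicate.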
For orientation: Sulforhodamine B stains cellular protein and so reports cell mass.

For assay [6], the target named is T1, Hypoxia inducible factors; HIF-1-alpha, HIF-2-alpha. Put plainly: Inhibition of hypoxia-induced HIF1 activation in human T47D cells after 16 hrs by HRE3-TK-luciferase reporter gene assay. The assay is classed as cell-based. In a few lines:
as §1

Assay [7] has as its system T47D. Put plainly: Cytotoxicity against human T47D cells after 48 hrs by SRB assay. The assay is classed as functional, cell-based. A digest of the protocol:
as §3

Assay [8] addresses T1, Hypoxia inducible factors; HIF-1-alpha, HIF-2-alpha. In words: Inhibition of HIF1-mediated VEGF production in human T47D cells under hypoxic condition at 10 uM after 16 hrs by ELISA. The assay is classed as cell-based. A digest of the protocol: as §2
Assay [9] deals with MDA-MB-231. Put plainly: Cytotoxicity against human MDA-MB-231 cells assessed as decrease in cell viability at 30 uM after 48 hrs by SRB assay. The assay is classed as functional.
In assay [10] the test system is T47D. In words: Cytotoxicity against human T47D cells assessed as decrease in cell viability at 30 uM after 48 hrs by SRB assay. The assay is classed as functional.

Counter-ions that a name gives are not always drawn. Activity calls are given as the source filed them. No cut-off for these calls is given here.

With `C[C@@]12CCCc3coc(c31)C(=O)c1cc3c(cc12)C(=O)C=C(CO)C3=O`, the Activity in assay [1] turned out to be 47%. Also, the IC50 (commonly the concentration needed to halve the response being measured) in [2] was found to be 1.2 µM; in [5] it was 6.5 µM; in [6] it was 1.7 µM; in assay [7], 3.6 µM. In addition, the inhibition result in [3] and in assay [8] was “Active” each time. Besides, the result in assay [4] was Active.

As for `C[C@@]12CCCc3coc(c31)C(=O)c1cc3c(cc12)C(=O)C(CO)=CC3=O`, the half-maximal inhibitory concentration (IC50) in assay [2] turned out to be 1.5 µM; in assay [5], 6.3 µM; in assay [6], 2.3 µM; in assay [7], 4.3 µM. In addition, the inhibition result in assay [3] and in assay [8] was “Active” each time.

In the case of `C[C@@]12CCCc3coc(c31)C(=O)c1cc3c(cc12)C(=O)CCC3=O`, the IC50 in [2] worked out at 4.2 µM; in [5] it was 28.1 µM; in [6], 10.6 µM; in [7], 15.9 µM. The inhibition result in [3] and in [8] was “inactive” throughout.

`C[C@@]12CCCc3coc(c31)C(=O)c1cc3c(cc12)C(=O)C1=NCCS(=O)(=O)C1=C3O` [ADOCIAQUINONE A]: the Activity in [1] is listed as 47%. Further, the IC50 in assay [2] worked out at 0.2 µM; in assay [5] it was 6.3 µM; in assay [6], 6.4 µM; in [7], 2.6 µM. The inhibition result in [3] was “Active”. For the same compound, the result in assay [4] was inactive. Moreover, in [8], the inhibition result is “inactive”.

Consider `C[C@@]12CCCc3coc(c31)C(=O)c1cc3c(cc12)C(=O)C1=C(NCCS1(=O)=O)C3=O` [ADOCIAQUINONE B], for which the concentration for half-maximal inhibition (IC50) in assay [2] stood at 0.2 µM; in assay [5] it was 6.1 µM; in assay [6], 4.6 µM; in [7], 2.9 µM. Also, the inhibition entry in [3] is “Active”. For the same compound, the inhibition entry in assay [8] is “inactive”.

Consider `C[C@@]12CCCc3coc(c31)C(=O)c1cc3c(O)ccc(OS(=O)(=O)O)c3cc12` [XESTOQUINOL SULFATE], for which the concentration for half-maximal inhibition (IC50) in [2], in [5], in assay [6] and in assay [7] was > 30 µM in each case. Further, the Activity in assay [9] and in assay [10] was <5% each time.

Turning to `C[C@@]12CCCc3coc(c31)C(=O)c1cc3c(cc12)C(=O)C=CC3=O` [XESTOQUINONE], the Activity in assay [1] was determined as 47%. Further, the half-maximal inhibitory concentration (IC50) in assay [2] stood at 7.3 µM; in assay [5] it was 20.6 µM; in assay [6], 12.3 µM; in [7] it was 13.8 µM. Besides, the inhibition entry in assay [3] and in assay [8] was “inactive” in each case. Besides, the outcome in assay [4] was inactive.

For the origin of these results see ChEMBL document CHEMBL2151009, “Structures and mechanisms of antitumor agents: xestoquinones uncouple cellular respiration and disrupt HIF signaling in human breast tumor cells” (J Nat Prod, 2012).
